Most compounds without a hit are left out; they make up all but 2.9% or so of the library.
MEKK2 mut-MEK5: signal of MEK5 binding to mutant human MEKK2 PB1 domain. bead flow cytometry, Alexa488-MEK5 binding to MEKK2 mutant. percent response, % at 10 µM. hit rate 0.35% among 290,000. AID 1530; in the data active = percent response above about 24%, passing the limit was not always enough
MEKK2 WT-MEK5: raises or lowers MEK5 binding to wildtype human MEKK2 PB1 domain | binding response (% of control), % at 10 µM | AID 1531 | bead flow cytometry, Alexa488-MEK5 binding to MEKK2 WT; actives lie on both sides | hit rate 1.1% among 290,000 | Q9Y2U5; in the data active = binding response below about 67% or above about 130%
MEKK3 PB1 HTS: modulators (inhibitors or enhancers) of MEK5 binding to human MEKK3 PB1 domain. Q99759. bead-based flow cytometry, Alexa488-MEK5 binding to MEKK3; actives lie on both sides; 0 = blocked by unlabeled MEK5, 100 = vehicle. binding response (% of control), % at 10 µM. hit rate 1.4% among 290,000. AID 1529;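 active = binding response more than 3 SD above or below the average of its plate-row segment, actives on both sides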;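 note: Alexa488 bead fluorescence after subtracting the streptavidin-only scavenger bead signal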
Beta2AR agonist: agonists of human beta-2 adrenergic receptor inducing internalization; P07550; Am2.2-beta2AR cells, FAP receptor internalization, flow cytometry; response, % (concentration not given with the values); hit rate 0.43% among 340,000; AID 504454;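 active = response above a set limit, near 3 SD of response in nonfluorescent compounds, cut at about 42% in these data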
ATG4B inh: ATG4B (human) cysteine protease inhibition; Q9Y4P1; ATG4B cleavage of LC3-PLA2, NBD-HPC fluorescence, 1 h; inhibition, % at 8.33 µM; hit rate 0.51% among 340,000; AID 504462; in the data active = inhibition above about 40%
Target sequence (Q9Y4P1 whole entry, looked up): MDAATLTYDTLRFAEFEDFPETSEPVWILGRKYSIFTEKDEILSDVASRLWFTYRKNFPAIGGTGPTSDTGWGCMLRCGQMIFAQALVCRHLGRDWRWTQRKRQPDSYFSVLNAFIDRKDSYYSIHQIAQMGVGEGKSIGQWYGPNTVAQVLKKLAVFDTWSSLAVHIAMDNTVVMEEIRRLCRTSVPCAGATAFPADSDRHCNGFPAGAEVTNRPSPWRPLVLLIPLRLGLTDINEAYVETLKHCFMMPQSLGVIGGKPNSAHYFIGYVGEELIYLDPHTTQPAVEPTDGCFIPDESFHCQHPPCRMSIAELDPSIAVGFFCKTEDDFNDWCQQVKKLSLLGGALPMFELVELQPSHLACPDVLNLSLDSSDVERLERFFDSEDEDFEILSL
Dynein transport: dynein cargo transport inhibition | 3617.4 mouse cells, GR-EGFP nuclear translocation imaging; test concentration mostly 20 µM; stimulated with dexamethasone, 1 µM; hits give low values | z-score, hits read low | hit rate 0.47% among 220,000 | AID 1381;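 active = plate z-score of nuclear minus cytoplasmic receptor signal below a set negative limit, without overly bright fluorescence or cell loss, cut at about -3.5 in these data, passing the limit was not always enough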;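 note: z-score of nuclear minus cytoplasmic ring GR-EGFP intensity difference per well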
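Also added: dexamethasone, 1.0 µM final. Medium: tet-free, stripped-serum medium. Detection: fixed, Hoechst-stained cells imaged at 10x for EGFP. Read-out: nuclear-to-cytoplasmic GR-EGFP distribution per well. Times: induction 48 h, compound 1 h, agonist 30 min.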
MEKK2wt confirm: raises or lowers MEK5 binding to wildtype human MEKK2, retest; shares compounds with MEKK3 PB1 HTS; bead flow cytometry, Alexa488-MEK5 binding to MEKK2 WT; actives lie on both sides; binding response (% of control), % at 10 µM; hit rate 2.4% among 5,900; AID 1892; in the data active = binding response below about 16% or above about 210%; inactive = in between
MEKK2mut confirm: signal of MEK5 binding to mutant human MEKK2, retest; shares compounds with MEKK3 PB1 HTS; bead flow cytometry, Alexa488-MEK5 binding to MEKK2 mutant; percent response, % at 10 µM; hit rate 2% among 5,900; in the data active = percent response mostly above about 71%, no sharp cut-off; inactive = mostly below about 38%;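 note: higher means compound restores mutant binding toward wildtype level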
MEKK3-MEK5 inh: confirmation of inhibitors of MEK5 binding to human MEKK3; shares compounds with MEKK3 PB1 HTS; bead flow cytometry, Alexa488-MEK5 binding to MEKK3; hits give low values; binding response (% of control), % at 10 µM; hit rate 1.8% among 5,900; AID 1894;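 active = binding response below 72% of control, or above a set upper limit, though filed actives all read lower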;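 note: lower values mean stronger disruption of MEK5 binding to MEKK3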
Each line names hits and unclear results; the compound was inactive in the other large screens (follow-up assays come after a bar, where shown); [ ] = remark or other dose.

C/C(=N\OC(=O)c1c(-c2ccccc2Cl)noc1C)c1ccncc1	MEKK3 PB1 HTS 48.0[inhibitor] | MEKK2wt confirm inactive | MEKK2mut confirm inactive | MEKK3-MEK5 inh inactive
CCOC(=O)N1CCC(NC(=O)c2cc(C(=O)Nc3cccc(C(F)(F)F)c3)ccc2CO)CC1	MEKK3 PB1 HTS 131.0 | MEKK2wt confirm inactive | MEKK2mut confirm inactive | MEKK3-MEK5 inh inactive
CCC(C)c1ccccc1N1CC(C(=O)N2CCN(S(=O)(=O)c3cccc([N+](=O)[O-])c3)CC2)CC1=O (stereo not drawn)	none (no result: MEKK2 mut-MEK5, MEKK2 WT-MEK5, MEKK3 PB1 HTS, Dynein transport)
Cc1cc(S(=O)(=O)Nc2ccc(C(=O)NCC(C)(C)N3CCOCC3)cc2)ccc1F	none (no result: Dynein transport)
O=C1CCCC/C=C\C[C@H](CC(=O)N(CCO)Cc2ccccc2)C(=O)NCCO1	none (no result: MEKK2 mut-MEK5, MEKK2 WT-MEK5, MEKK3 PB1 HTS, Dynein transport)
CCOC(=O)C(NC(=O)NCc1ccc(F)cc1)(OCC)C(F)(F)F (stereo not drawn)	MEKK3 PB1 HTS 128 | MEKK2wt confirm inactive | MEKK2mut confirm inactive | MEKK3-MEK5 inh inactive
CCc1nc(NCCO)c(C#N)c2c1CSC(C)(C)C2	MEKK3 PB1 HTS 50[inhibitor] | MEKK2wt confirm inactive | MEKK2mut confirm inactive | MEKK3-MEK5 inh inactive
Cc1nnc(SCSc2nnc(C)s2)s1	none
CN(C)c1ccc(-c2noc(C3CCN(S(=O)(=O)c4ccc(C(=O)O)cc4)CC3)n2)cc1	none
C#CCNCCS(=O)(=O)N(Cc1ccc(Br)cc1)[C@@H](C)C(=O)O	none (no result: MEKK2 mut-MEK5, MEKK2 WT-MEK5, MEKK3 PB1 HTS, ATG4B inh, Dynein transport)
Cc1n[nH]c(=O)n1-c1ccc(C(C)(C)C)cc1	none
COc1ccc(S(=O)(=O)N(CCC(N)=O)Cc2ccco2)cc1OC	MEKK3 PB1 HTS 50[inhibitor] | MEKK2wt confirm inactive | MEKK2mut confirm inactive | MEKK3-MEK5 inh inactive
Cc1cc(NC(=O)c2cc(C)on2)n(-c2ccccc2)n1	MEKK3 PB1 HTS 74[inhibitor] | MEKK2wt confirm inactive | MEKK2mut confirm inactive | MEKK3-MEK5 inh inactive
COc1ccc(S(=O)(=O)N2CCCCCC2)cc1NC(=O)Cc1ccccc1F	MEKK3 PB1 HTS 75[inhibitor] | MEKK2wt confirm inactive | MEKK2mut confirm inactive | MEKK3-MEK5 inh inactive
COc1ccc(CCNC(=O)COC(=O)C2CC2C)cc1OC (stereo not drawn)	none (no result: MEKK2 mut-MEK5, MEKK2 WT-MEK5, MEKK3 PB1 HTS, Dynein transport)
CCOC(=O)CNc1nc(Cl)nc(NC(C)(C)C)n1	MEKK3 PB1 HTS 130 | MEKK2wt confirm inactive | MEKK2mut confirm inactive | MEKK3-MEK5 inh inactive
COc1ccc(S(=O)(=O)N(Cc2ccc(OC)c(OC)c2)Cc2ccco2)cc1	none
COc1cccc(C(=O)N2CCN(C(=O)C3CC3)CC2)c1	none (no result: Dynein transport)
C/C=C/c1ccc(OCCOCCNCc2ccccc2)c(OC)c1	MEKK2 mut-MEK5 24, MEKK2 WT-MEK5 195 (no result: Dynein transport) | MEKK2wt confirm inactive | MEKK2mut confirm inactive | MEKK3-MEK5 inh inactive
COc1cc(/C=C(/C#N)c2nc3ccccc3c(=O)[nH]2)ccc1O	MEKK3 PB1 HTS 140.0 | MEKK2wt confirm inactive | MEKK2mut confirm inactive | MEKK3-MEK5 inh inactive
Cc1onc(C(=O)NC2CCCCC2)c1[N+](=O)[O-]	none (no result: Dynein transport)
Nc1ccc2nc(SCC(=O)Nc3ccc(N4CCOCC4)c(Cl)c3)sc2c1	MEKK3 PB1 HTS 135 | MEKK2wt confirm inactive | MEKK2mut confirm inactive | MEKK3-MEK5 inh inactive
CC(C)c1ccc(NC(=O)COC(=O)[C@@H]2CCCN2C(=O)c2cccs2)cc1	none (no result: MEKK2 mut-MEK5, MEKK2 WT-MEK5, MEKK3 PB1 HTS, Dynein transport)
COC(=O)c1c(-c2ccc(C(C)(C)C)cc2)csc1NC(=O)C1C2CCC(O2)C1C(=O)O (stereo not drawn)	MEKK3 PB1 HTS 75[inhibitor] | MEKK2wt confirm inactive | MEKK2mut confirm inactive | MEKK3-MEK5 inh inactive

Compound activity (PubChem)
